Bioassay records (PubChem BioAssay)
T cell HTS – modulates CD8 T cell binding to vesicles. 2C CD8+ T cell-vesicle binding, flow cytometry; hits give low values. response (vesicle binding), % at 7 µM. hit rate 0.068% among 330,000. AID 2052;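 active = response, share of CD8 T cells binding vesicles, and their 90th percentile fluorescence all below set limits, cut at about 80% in these data, passing the limit was not always enough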;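 note: values below 100% mean blocked vesicle binding to the CD8+ T cells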
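Incubation: binding step 1.5 h, 37 °C, antibody labelling 20 min, ice; system: murine 2C transgenic CD8+ T lymphocytes; technique: cytometric PE anti-B7-1 and Alexa647 anti-CD8 signals after 1% paraformaldehyde fixation; also added: QL9-charged Drosophila Ld/ICAM-1/B7-1 vesicles; control set: naked versus QL9-loaded vesicles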
Rce1 inhib – inhibitors of yeast Ras-converting enzyme; Q03530; yeast membranes, quenched prenylated peptide cleavage fluorescence; calls only; hit rate 0.27% among 290,000;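 active = fall in fluorescence gain of 50% or more versus controls, with final raw signal at or below 3038400; inconclusive = same 50% fall but final raw signal above 3038400; inactive = fall in fluorescence gain under 50%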;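 note: plate controls were neutral control wells for no effect and wells lacking membranes for full effect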
Rin1 Abl inh – blocks binding of human Rin1 to Abl; P00519+Q13671; TR-FRET Rin1/Abl binding, biochemical; inhibition, % at 7.35 µM; hit rate 0.4% among 360,000; AID 588664; in the data active = inhibition above about 5%, passing the limit was not always enough
Myeloid diff 2 – promotes myeloid progenitor differentiation; ER-HoxA9 myeloid progenitors, lysozyme-GFP differentiation, flow cytometry; calls only at 10 µM; hit rate 1% among 360,000; AID 624256;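 active = normalized GFP-positive differentiation at or above the plate's own cutoff, the solvent-only control mean plus 3 SD; inconclusive = no clear call, values can overlap the other calls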;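 note: cells exposed to compound for four days before flow analysis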
SKN-1 block – C. elegans SKN-1 inhibition | hit rate 0.49% among 360,000 | C. elegans VP596 Pgst-4::GFP/RFP ratio, acrylamide-induced, 24 h | AID 624304 | inhibition, % at 21.8 µM;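 active = interference check ratio from 0.5 to 1.5 plus GFP to RFP signal ratio inhibition reaching or exceeding a fixed threshold, cut at about 30% in these data, passing the limit was not always enough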
GRK2 inh – human GRK2 inhibition via aptamer displacement | P25098 | bead flow cytometry, FAM-aptamer displacement from GRK2 | inhibition of aptamer binding, % at 10 µM | hit rate 0.59% among 330,000 | AID 488847;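 active = inhibition of aptamer binding above 40%, roughly 3 SD of noise, on plates passing a quality check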;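 note: median bead fluorescence of bound FAM aptamer so fluorescent compounds give negative values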
Target sequence (P25098 whole entry, looked up): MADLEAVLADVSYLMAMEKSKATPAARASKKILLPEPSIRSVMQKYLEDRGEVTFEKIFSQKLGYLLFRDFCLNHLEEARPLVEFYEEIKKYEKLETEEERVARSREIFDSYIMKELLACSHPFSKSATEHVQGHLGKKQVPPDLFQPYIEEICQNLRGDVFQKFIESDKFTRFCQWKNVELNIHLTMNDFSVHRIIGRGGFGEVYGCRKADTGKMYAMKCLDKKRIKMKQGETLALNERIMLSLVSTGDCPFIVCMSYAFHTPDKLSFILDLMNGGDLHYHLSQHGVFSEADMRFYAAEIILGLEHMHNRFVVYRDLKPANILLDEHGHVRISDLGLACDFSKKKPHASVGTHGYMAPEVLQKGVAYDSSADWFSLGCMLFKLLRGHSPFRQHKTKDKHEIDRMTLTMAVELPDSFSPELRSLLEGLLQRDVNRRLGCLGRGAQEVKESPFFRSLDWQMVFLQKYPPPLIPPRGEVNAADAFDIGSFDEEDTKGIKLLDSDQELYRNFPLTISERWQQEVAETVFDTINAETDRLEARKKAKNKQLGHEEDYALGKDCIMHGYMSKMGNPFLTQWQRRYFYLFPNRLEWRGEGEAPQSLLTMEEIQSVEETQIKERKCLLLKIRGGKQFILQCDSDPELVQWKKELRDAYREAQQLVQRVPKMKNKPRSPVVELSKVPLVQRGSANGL
* marks the source's active call; other numbers are inactive results; i = inactive; ? = inconclusive; / = not tested or not shown; + = active, no number. Sampled rows, rich in hits. Any-hit rate of the full collection: about 2.6%.

SMILES | T cell HTS | Rce1 inhib | Rin1 Abl inh | Myeloid diff 2 | SKN-1 block | GRK2 inh
COc1cccc(OCc2cc(C(=O)N(C)C3CCOCC3)no2)c1 | 433.7 | i | -0.9 | + | 6.9 | 1.0
CCCN(C(=O)CSc1n[nH]c(-c2ccc(OC)cc2)n1)c1c(N)n(Cc2ccccc2)c(=O)[nH]c1=O | 370.5 | i | 1.7 | + | -5.9 | 3.0
CC(=O)Nc1ccc2sccc2c1 | 218.3 | i | 0.3 | i | 3.0 | 3.0
Cc1cc(C(=O)Nc2ccc(OCc3ccccc3)cc2)c(C)o1 | 257.4 | i | 2.1 | i | 7.7 | 1.0
CCN(CC(=O)NCc1ccc(Cl)cc1)C(=O)CSCC(=O)Nc1ccc(C)cc1 | 449.6 | i | 2.7 | i | -0.7 | 1.0
COc1ccc(Br)cc1S(=O)(=O)n1c([N+](=O)[O-])cnc1C | 219.1 | i | 0.4 | i | -8.6 | 2.0
FC(F)(F)c1cc(Cl)c2nc(-c3ccccc3)cn2c1 | 185.6 | i | -2.0 | i | 41.2* | 1.0
CC(=O)NC(c1cccs1)c1cc([N+](=O)[O-])c2cccnc2c1O (centres undefined) | 853.7 | i | 16.6* | i | 6.2 | 0.0
Cc1cccc(-c2oc3ccccc3c2C#CCCCCO)c1 | 410.0 | + | 4.0 | i | -15.5 | 4.0
Cc1ccc(C(=O)NCCN2CCOCC2)c(Cl)c1 | 486.7 | / | -2.6 | + | -11.8 | 1.0
COC(=O)Oc1ccc(/C=N/NC(=O)CN(c2ccccc2Br)S(C)(=O)=O)cc1OC | 399.7 | i | -0.3 | i | 6.6 | 0.0
c1ccc(C(c2ccccc2)N2CCN(c3nc4ccccc4n4cnnc34)CC2)cc1 | 292.7 | i | / | / | / | 4.0
COc1ccc2c(c1)-c1c(sn(-c3ccc(OC)c(OC)c3)c1=S)C(C)(C)N2 | 70.3* | i | -3.6 | i | 17.7 | 0.0
Fc1cccc(Cl)c1Cn1ncc2ccccc21 | 182.2 | i | 3.7 | i | 5.2 | 0.0
Cc1ccc(C(=O)N/C(=C\c2ccc(-c3ccc(Cl)cc3)o2)C(=O)NCCCN(C)C)cc1 | 128.8 | i | -1.8 | + | -3.8 | 2.0
COc1ccc(C(=O)Nc2nnc(Cc3cccs3)s2)cc1OC | 317.5 | i | -4.4 | + | -4.7 | 0.0
CC(C)(C)c1ccc(C(=O)NC(=S)N2CCCCCC2)cc1 | 294.2 | i | 0.0 | i | 1.2 | 3.0
c1ccc(Nc2cccc(Nc3ccccc3)n2)cc1 | 229.7 | + | -0.3 | i | -3.7 | 0.0
Cc1nn(C)c(C(=O)Nc2ccn(Cc3c(F)c(F)cc(F)c3F)n2)c1[N+](=O)[O-] | 361.4 | i | 1.2 | + | 6.1 | 3.0
c1ccc(-c2cc3ccccc3cn2)cc1 | 217.6 | / | -0.5 | i | 17.6 | 0.0
Cn1c(=O)c(C(=O)NNC(=O)c2ccccc2F)c(O)c2ccccc21 | 177.9 | i | 0.1 | + | -9.1 | 0.0
N#Cc1c(-c2ccccc2F)cc(C2CC2)nc1SCC(=O)c1cccs1 | 216.3 | i | -4.0 | + | 3.9 | 2.0
N/C(=N\OC(=O)CSc1ccccc1)c1ccc([N+](=O)[O-])cc1 | 409.0 | i | 5.1 | i | 53.6* | 3.0
CO/N=C/NC(=O)N1OC[C@@H]2COc3ccc4ccccc4c3[C@@H]21 | 448.9 | i | 0.1 | i | -10.7 | 0.0
CCCOc1ccc(C(=O)Nc2ccc(Cl)cn2)cc1 | 248.8 | i | 4.6 | i | 41.5* | 1.0
SMILES | T cell HTS | Rce1 inhib | Rin1 Abl inh | Myeloid diff 2 | SKN-1 block | GRK2 inh
COc1ccc(NCC(=O)N/N=C(\C)c2cc3ccccc3o2)cc1 | 254.3 | i | 0.3 | i | 3.2 | 0.0
CC1CCCC(C)N1CCNC(=O)CCc1nnc2n(Cc3ccccc3)c(=O)c3ccccc3n12 (centres undefined) | 0.0* | i | -1.5 | i | 0.1 | 0.0
CN(C)CCN(Cc1cc2cc3c(cc2nc1Cl)OCO3)C(=O)c1ccco1 | i | i | -2.0 | / | 20.8 | 0.0
CC1=NN(C(C#N)c2ccc([N+](=O)[O-])cc2)C(C)(C)C1 (centres undefined) | 153.6 | i | / | / | / | 0.0
COc1ccc(CNC(=O)COC(=O)CC(NC(N)=O)c2ccc(Cl)cc2)cc1OC (centres undefined) | 310.9 | / | 2.5 | i | 4.3 | 0.0
COc1ccc2c(Cl)c(C(=O)N/N=C3\CCCC(=O)C3)sc2c1 | 775.4 | i | -4.3 | + | 10.4 | 0.0
C[C@@H]1COc2cc(N3CC[C@H](O)C3)ccc2S(=O)(=O)N1 | / | / | / | i | 7.2 | /
COc1ccccc1C(=O)C1CCCN(C(=O)C2=CC(=O)CC(C)(C)O2)C1 (centres undefined) | 274.3 | i | 2.7 | i | -0.6 | 2.0
CC(C)NC(=O)Cn1cc(C(=O)C(=O)N2CCOCC2)c2ccccc21 | 350.3 | i | -1.7 | i | 14.3 | 0.0
CC1CCCN(C(=O)C(=O)Nc2ccc3nc4n(c(=O)c3c2)CCCCC4)C1 (centres undefined) | 296.2 | i | 0.9 | i | 5.5 | 2.0
CCOC(=O)/C=C/C(=O)OCC(=O)N1CCN(C(=O)c2ccco2)CC1 | 161.6 | i | 1.3 | i | 14.5 | 5.0
C=CCNC(=S)N/N=C/c1ccc(-c2ccc(Cl)cc2Cl)o1 | 161.3 | i | -4.9 | i | 10.9 | 2.0
Cn1c(=O)c(C(=O)NNC(=O)c2ccc(Br)cc2)c(O)c2ccccc21 | 399.8 | i | 0.6 | i | 0.0 | 47.0*
CC(Oc1ccccc1)C(=O)N=C1SC2CS(=O)(=O)CC2N1c1ccccc1 (centres undefined) | 434.9 | i | 1.1 | i | 16.7 | 1.0
O=C1/C(=C\c2c(NCCOCCO)nc3ccccn3c2=O)SC(=S)N1Cc1ccco1 | 356.1 | i | -3.5 | i | 81.4 | 0.0
Cc1noc(C)c1S(=O)(=O)NC(=O)C1(C)CCN1C(=O)C1(c2ccc(Cl)cc2)CCC1 (centres undefined) | / | / | -1.6 | i | 14.5 | /
CN(Cc1c(F)cccc1Cl)C(=O)c1ccc2ccccc2n1 | 171.3 | i | -1.3 | i | 0.5 | 1.0
Cc1oc2c(CN3CCCC3)c(O)ccc2c(=O)c1-c1ccc(Br)cc1 | 333.0 | + | -1.6 | i | 9.7 | 0.0
O=C(Cc1cc(C(=O)O)c2ccccc2n1)Nc1ccccc1 | 214.3 | i | 1.4 | i | -3.9 | 0.0
c1ccc(-c2nc(-c3ccccn3)no2)cc1 | 262.0 | i | -0.6 | i | 21.0 | 0.0
COc1cc(NC(=O)c2ccc([N+](=O)[O-])o2)ccc1NC(=O)c1cccs1 | 255.4 | i | -0.3 | + | 0.5 | 2.0
COc1ccc(OCc2cccc(C(=O)NN)c2)cc1 | 288.7 | i | -1.5 | + | 1.6 | 37.0
